Experimental data reported in ChEMBL document CHEMBL5385970, “Design, synthesis, and evaluation of novel ferrostatin derivatives for the prevention of HG-induced VEC ferroptosis” (RSC Med Chem, 2024).
pEC50, pIC50: −log10 of the molar value. ≈ marks a conversion by molar mass, not a printed value. Calls of active or inactive are those of the source. No cut-off for these calls is given here.

Tests used:
[1] = Kinetic solubility of compound in PBS buffer at pH7.4 incubated for; type: physicochemical; details: pH 7.4, read-out: Kinetic_solubility
Outline: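 DMSO stocks ([…]) were diluted 4 μL into 196 μL of 10 mM PBS pH 7.4, giving final concentrations of 3.13–200 μM. Plate shaken for 10 s and incubated 2 h at 37 °C. Solubility taken as the highest concentration with no measurable turbidity.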

[2] = Antioxidant activity assessed as DPPH radical scavenging activity incubated for 30 mins; type: functional
Outline: (§1)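 DPPH at 100 μM in ethanol (180 μL) mixed with compound in DMSO (20 μL), giving 50 μM final compound. Kept 30 min in the dark at room temperature, then A517 read to obtain DPPH clearance. For IC50, a concentration gradient of compound was tested and the curve fitted.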

HUVEC [3] = test: Cytotoxicity against human HUVEC cells assessed as reduction in erastin-induced cell survival at 10 uM measured for 24 hrs by SRB assay; type: toxicity, cell-based
Outline: (§2)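 HUVECs (gelatin-coated dishes, M199 with 20% bovine serum and FGF2, 37 °C, 5% CO2) seeded in 96-well plates and incubated overnight. Treated 24 h with 10 μM erastin alone or with compound (10 μM, or a range of concentrations). Cells fixed with TCA, stained with 0.4% SRB in 1% acetic acid, dissolved in 10 mM Tris pH 10.5, A540 read. Survival computed relative to blank and untreated control. At least three separate experiments.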

[4] = Antioxidant activity assessed as DPPH radical scavenging activity at 50 uM incubated for 30 mins relative to control; type: functional; outline: as §1
HUVEC [5] = test: Cytotoxicity against human HUVEC cells assessed as high glucose-induced cell survival at 10 uM measured for 24 hrs by SRB assay; type: toxicity, cell-based
Outline: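 HUVECs in M199 with 20% bovine serum and FGF2, plated in 96-well plates, incubated overnight. Exposed to 30 mM high glucose alone or with 10 μM compound for 24 h. Viability by SRB (TCA fixation, 0.4% SRB stain, Tris pH 10.5 solubilisation, A540). Survival expressed relative to blank and untreated control. n = 3.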

HUVEC [6] = test: Anti-ferroptotic activity against Erastin-induced ferroptosis in human HUVEC cells assessed as cell viability incubated for 24 hrs by SRB assay; type: functional, cell-based; outline: as §2
[7] = Microsomal stability in human liver microsome assessed as parent compound remaining measured after 60 mins in absence of NADPH by LC-MS/MS analysis; type: ADME; details: liver microsomes, read-out: Stability
Outline: (§3)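 Compound at 1 μM final was incubated at 37 °C with liver microsomes (human, rat or mouse) in pH 7.4 buffer, with and without NADPH. Verapamil served as reference. Samples taken at 0–60 min and quenched in acetonitrile with tolbutamide internal standard. Analysed by LC-MS/MS on a C18 column with a water/acetonitrile 0.1% TFA gradient. Parent remaining reported at 60 min; T1/2 also derived.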

[8] = Microsomal stability in human liver microsome assessed as parent compound remaining measured after 60 mins in presence of NADPH by LC-MS/MS analysis; type: ADME; details: liver microsomes, read-out: Stability; outline: as §3
HUVEC [9] = test: Anti-ferroptotic activity against human HUVEC cells assessed as decrease in LPO level at 10 uM incubated for 24 hrs; type: functional, cell-based
Outline: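 HUVECs given 30 mM high glucose plus 10 μM compound for 24 h. Cells collected, extracted and sonicated on ice (3 s on, 7 s off, 3 min total), then spun 8000 × g for 10 min at 4 °C. LPO measured in the supernatant with a kit. Values relative to untreated cells set to 1; n = 3.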

[10] = Microsomal stability in rat liver microsome assessed as half life measured upto 60 mins by LC-MS/MS analysis; type: ADME; details: liver microsomes
[11] = Microsomal stability in rat liver microsome assessed as parent compound remaining measured after 60 mins in absence of NADPH by LC-MS/MS analysis; type: ADME; details: liver microsomes, read-out: Stability; outline: as §3
[12] = Microsomal stability in mouse liver microsome assessed as half life measured upto 60 mins by LC-MS/MS analysis; type: ADME; details: liver microsomes
HUVEC [13] = test: Upregulation of GPX4 expression in high glucose-induced human HUVEC cells at 10 uM incubated for 24 hrs by Western blot analysis; type: functional, cell-based
Outline: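 HUVECs exposed 24 h to 30 mM high glucose and 10 μM compound, then lysed in RIPA. Protein by BCA; 15 μg per lane run on 12% SDS-PAGE and blotted to PVDF. Probed with anti-GPX4 (1:1000) and anti-β-actin (1:5000) overnight at 4 °C, detected by ECL, and quantified by densitometry. Untreated cells normalized to 1; n = 3.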

[14] = Microsomal stability in rat liver microsome assessed as parent compound remaining measured after 60 mins in presence of NADPH by LC-MS/MS analysis; type: ADME; details: liver microsomes, read-out: Stability; outline: as §3
HUVEC [15] = test: Inhibition of ROS accumulation in high glucose-induced human HUVEC cells at 10 uM incubated for 24 hrs by DCF-DA staining based fluorescence microscopic analysis
HUVEC [16] = test: Induction of mitochondrial damage in high glucose-induced human HUVEC cells assessed as increase in monomer formation at 10 uM incubated for 24 hrs by JC-1 staining based flow cytometry analysis; type: functional, cell-based
[17] = Microsomal stability in human liver microsome assessed as half life measured upto 60 mins by LC-MS/MS analysis; type: ADME; details: liver microsomes
HUVEC [18] = test: Anti-ferroptotic activity against human HUVEC cells assessed as decrease in intracellular ferrous ion level at 10 uM incubated for 24 hrs by ferroOrange probe based analysis; type: functional, cell-based
Outline: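 After 24 h with 30 mM high glucose and 10 μM compound, HUVECs were washed three times in serum-free medium. Loaded with 1 μM FerroOrange for 30 min at 37 °C, 5% CO2, then imaged by fluorescence microscopy. Ferrous ion signal quantified relative to untreated control set to 1; n = 3.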

HUVEC [19] = test: Anti-ferroptotic activity against human HUVEC cells assessed as decrease in MDA level at 10 uM incubated for 24 hrs; type: functional, cell-based
Outline: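 Cells were HUVECs under 30 mM high glucose with 10 μM compound, 24 h. Lysed in Western/IP lysis buffer and spun 10 000 × g for 10 min. MDA measured by kit in the supernatant and normalized to mg protein. Expressed relative to untreated control set to 1; n = 3.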

[20] = Microsomal stability in mouse liver microsome assessed as parent compound remaining measured after 60 mins in absence of NADPH by LC-MS/MS analysis; type: ADME; details: liver microsomes, read-out: Stability; outline: as §3
[21] = Microsomal stability in mouse liver microsome assessed as parent compound remaining measured after 60 mins in presence of NADPH by LC-MS/MS analysis; type: ADME; details: liver microsomes, read-out: Stability; outline: as §3
HUVEC [22] = test: Cytotoxicity against human HUVEC cells assessed as reduction in cell viability at 10 uM measured for 24 hrs by SRB assay; type: toxicity, cell-based
Outline: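 HUVECs were grown on gelatin-coated dishes in M199 with 20% bovine serum and 10 IU/mL FGF2 at 37 °C, 5% CO2. Cells were seeded in 96-well plates, incubated overnight, then exposed to compound for 24 h. They were TCA-fixed, stained for 10 min with 0.4% SRB in 1% acetic acid, and dissolved in 10 mM Tris (pH 10.5). A540 survival was calculated relative to blank and control, from at least three experiments.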

Compound	solubility kinetic [1]	pIC50 [2]	Activity (HUVEC [3])	Activity [4]	Activity (HUVEC [5])	pEC50 (HUVEC [6])	further results
O=C(N/N=C/c1ccc(O)cc1)c1ccc(NC2CCCCC2)c(NCc2ccccc2)c1	28.6 µM (≈ 12.7 µg/mL)	4.25	Non-Toxic	53.3%	Non-Toxic	6.10	–
O=C(N/N=C/c1ccc([N+](=O)[O-])cc1)c1ccc(NC2CCCCC2)c(NCc2ccccc2)c1	–	–	Non-Toxic	–	–	–	–
O=C(N/N=C/c1cccc(OCc2ccccc2)c1)c1ccc(NC2CCCCC2)c(NCc2ccccc2)c1	20 µM (≈ 10.7 µg/mL)	4.23	Non-Toxic	52.2%	Non-Toxic	6.17	–
O=C(N/N=C/c1ccc(Cl)c(Cl)c1)c1ccc(NC2CCCCC2)c(NCc2ccccc2)c1	–	–	Non-Toxic	–	–	–	–
N#Cc1ccc(/C=N/NC(=O)c2ccc(NC3CCCCC3)c(NCc3ccccc3)c2)cc1	–	–	Toxic	–	–	–	–
N#Cc1cccc(/C=N/NC(=O)c2ccc(NC3CCCCC3)c(NCc3ccccc3)c2)c1	22.2 µM (≈ 10 µg/mL)	4.41	Non-Toxic	59.6%	Non-Toxic	6.21	–
O=C(N/N=C/c1ccc(OCc2ccccc2)cc1)c1ccc(NC2CCCCC2)c(NCc2ccccc2)c1	20 µM (≈ 10.7 µg/mL)	4.42	Non-Toxic	65.9%	Non-Toxic	6.30	remaining at 1 h [7]: 105%; remaining at 1 h [8]: 0.6%; Activity (HUVEC [9]): Active; half-life [10]: 9.1 min; remaining at 1 h [11]: 110%; half-life [12]: 9 min; Activity (HUVEC [13]): Active; remaining at 1 h [14]: 1%; Activity (HUVEC [15]): Active; Activity (HUVEC [16]): Active; half-life [17]: 4.9 min; Activity (HUVEC [18]): Active; Activity (HUVEC [19]): Active; remaining at 1 h [20]: 38%; remaining at 1 h [21]: 1%
O=C(N/N=C/c1ccc(Cl)cc1)c1ccc(NC2CCCCC2)c(NCc2ccccc2)c1	28.6 µM (≈ 13.2 µg/mL)	4.33	Non-Toxic	53.4%	Non-Toxic	6.14	–
CCOC(=O)c1ccc(NC2CCCCC2)c(NCc2ccccc2)c1	6.2 µM (≈ 2.19 µg/mL)	4.33	–	56.4%	–	–	–
O=C(N/N=C/c1cccc([N+](=O)[O-])c1)c1ccc(NC2CCCCC2)c(NCc2ccccc2)c1	20 µM (≈ 9.43 µg/mL)	4.34	Non-Toxic	53.3%	Non-Toxic	6.16	–
O=C(N/N=C/c1ccccc1)c1ccc(NC2CCCCC2)c(NCc2ccccc2)c1	–	–	Non-Toxic	–	–	–	–
CCOc1ccccc1-n1c(C(C)N2CCN(C(=O)COc3ccc(Cl)cc3)CC2)nc2ccccc2c1=O (stereo not drawn) [ERASTIN]	–	–	–	–	–	–	Activity (HUVEC [22]): 75%
O=C(N/N=C/c1ccc(Br)cc1)c1ccc(NC2CCCCC2)c(NCc2ccccc2)c1	–	–	Non-Toxic	–	–	–	–
O=C(N/N=C/c1ccc(F)c([N+](=O)[O-])c1)c1ccc(NC2CCCCC2)c(NCc2ccccc2)c1	–	–	Toxic	–	–	–	–
CCOC(=O)c1ccc(NC2CCCCC2)c(N)c1	> 200 µM	4.27	–	52.5%	Non-Toxic	6.22	remaining at 1 h [7]: 6%; remaining at 1 h [8]: 7.6%; half-life [10]: 18.4 min; remaining at 1 h [11]: 4%; half-life [12]: 2.7 min; remaining at 1 h [14]: 6.1%; half-life [17]: 16.8 min; remaining at 1 h [20]: 5%; remaining at 1 h [21]: 6.6%
O=C(N/N=C/c1ccccc1OCc1ccccc1)c1ccc(NC2CCCCC2)c(NCc2ccccc2)c1	–	–	Toxic	–	–	–	–
O=C(N/N=C/c1cccc(O)c1O)c1ccc(NC2CCCCC2)c(NCc2ccccc2)c1	–	–	Toxic	–	–	–	–
O=C(N/N=C/c1ccc(N2CCCC2)cc1)c1ccc(NC2CCCCC2)c(NCc2ccccc2)c1	–	–	Non-Toxic	–	–	–	–
COc1cc(/C=N/NC(=O)c2ccc(NC3CCCCC3)c(NCc3ccccc3)c2)cc(OC)c1	–	–	Non-Toxic	–	–	–	–
CN(C)c1ccc(/C=N/NC(=O)c2ccc(NC3CCCCC3)c(NCc3ccccc3)c2)cc1	–	–	Non-Toxic	–	–	–	–
COc1ccccc1/C=N/NC(=O)c1ccc(NC2CCCCC2)c(NCc2ccccc2)c1	25 µM (≈ 11.4 µg/mL)	4.26	Non-Toxic	57.4%	Non-Toxic	6.19	–
COc1ccc(/C=N/NC(=O)c2ccc(NC3CCCCC3)c(NCc3ccccc3)c2)c(O)c1	–	–	Non-Toxic	–	–	–	–
O=C(N/N=C/c1ccc(F)c(Br)c1)c1ccc(NC2CCCCC2)c(NCc2ccccc2)c1	–	–	Non-Toxic	–	–	–	–
